Experiment [1] deals with Rattus norvegicus. Put plainly: Vasopressor responses to epinephrine as a measure of the alpha-1-adrenoceptor blocking activity at 2.5 mg/kg administered orally was reported to be reversed. It counts as functional, organism-based. The arrangement: dose 2.5 mg/kg.
Experiment [2] relates to Rattus norvegicus. Put plainly: Antihypertensive activity was determined in cannulated spontaneously hypertensive rats(SHR) and maximum decrease of mean arterial blood pressure (MABP) at 10 mg/kg oral dose. It counts as functional, Artery. The essentials: (§1)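 Cannulated SHR given compound by gastric gavage in 0.5% methylcellulose (5 mL/kg), doses 0.1–50 mg/kg, 4–8 animals per dose, after 1-h equilibration. MABP recorded for 4 h; maximal % decrease reported with time to peak effect. Significance by two-way analysis of variance.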

For experiment [3], the system named is Rattus norvegicus. Put plainly: Antagonism of vasopressor responses to epinephrine as a measure of the alpha-1-adrenoceptor blocking activity at 5 mg/kg administered orally was reported to be reversed. The arrangement: dose 5 mg/kg. Format: functional, organism-based.
The subject of experiment [4] is Rattus norvegicus. Nature of the experiment: Antihypertensive activity was determined in cannulated spontaneously hypertensive rats(SHR) and heart rate response was reported to reduce by 10-25% after 4 hr at a peroral dose of 5 mg/kg. Format: functional, organism-based. More on the design: dose 5 mg/kg.
Experiment [5] has as its system Rattus norvegicus. Nature of the experiment: Antihypertensive activity was determined in cannulated spontaneously hypertensive rats(SHR) and maximum decrease of mean arterial blood pressure (MABP) at 1 mg/kg oral dose. Format: functional, Artery. In outline: as §1
The test system of experiment [6] is Rattus norvegicus. Put plainly: Antihypertensive activity was determined in cannulated spontaneously hypertensive rats(SHR) and heart rate response was reported to reduce by 10-25% after 4 hr at a peroral dose of 10 mg/kg. It counts as functional, organism-based. More on the design: dose 10 mg/kg.
The test system of experiment [7] is Rattus norvegicus. Put plainly: Antihypertensive activity was determined in cannulated spontaneously hypertensive rats(SHR) and heart rate response was reported to reduce by 10-25% after 4 hr at a peroral dose of 2.5 mg/kg. The arrangement: dose 2.5 mg/kg. Format: functional, organism-based.
Experiment [8] relates to Rattus norvegicus. Put plainly: Antihypertensive activity was determined in cannulated spontaneously hypertensive rats(SHR) and heart rate response was reported to reduce by 10-25% after 4 hr at a peroral dose of 1.0 mg/kg. Format: functional, organism-based. More on the design: dose 1 mg/kg.
Experiment [9] concerns Rattus norvegicus. Nature of the experiment: Vasopressor responses to epinephrine as a measure of the alpha-1-adrenoceptor blocking activity at 1 mg/kg administered orally was reported to be antagonized. It counts as functional, organism-based. More on the design: dose 1 mg/kg.
For experiment [10], the system named is Rattus norvegicus. Nature of the experiment: Antihypertensive activity was determined in cannulated spontaneously hypertensive rats(SHR) and maximum decrease of mean arterial blood pressure (MABP) at 2.5 mg/kg oral dose. It counts as functional, Artery. The essentials:
as §1

The subject of experiment [11] is Rattus norvegicus. Put plainly: Vasopressor responses to epinephrine as a measure of the alpha-1-adrenoceptor blocking activity at 10 mg/kg administered orally was reported to be reversed. It counts as functional, organism-based. The arrangement: dose 10 mg/kg.
Experiment [12] has as its system Rattus norvegicus. Nature of the experiment: Antihypertensive activity was determined in cannulated spontaneously hypertensive rats(SHR) and maximum decrease of mean arterial blood pressure (MABP) at 5 mg/kg oral dose. It counts as functional, Artery. In outline: as §1
The subject of experiment [13] is Rattus norvegicus. Put plainly: Antihypertensive activity was determined in cannulated spontaneously hypertensive rats(SHR) and maximum decrease of mean arterial blood pressure (MABP) at 50 mg/kg oral dose. It counts as functional, Artery. The essentials:
as §1

For experiment [14], the system named is Rattus norvegicus. Nature of the experiment: Vasopressor responses to epinephrine as a measure of the alpha-1-adrenoceptor blocking activity at 10 mg/kg administered orally was reported to have no change. The arrangement: dose 10 mg/kg. Format: functional, organism-based.
The subject of experiment [15] is Rattus norvegicus. Nature of the experiment: Antihypertensive activity was determined in cannulated spontaneously hypertensive rats(SHR) and heart rate response was reported to be reduce by 10-25% after 4 hr at a dose of 50 mg/kg. Format: functional, organism-based. More on the design: dose 50 mg/kg.
Experiment [16] relates to Rattus norvegicus. Nature of the experiment: Vasopressor responses to epinephrine as a measure of the alpha-1-adrenoceptor blocking activity at 1 mg/kg administered orally was reported to be reversed. It counts as functional, organism-based. The arrangement: dose 1 mg/kg.
In experiment [17] the test system is Rattus norvegicus. Nature of the experiment: Antihypertensive activity was determined in cannulated spontaneously hypertensive rats(SHR) and marked bradycardia was reported at a dose of 10 mg/kg. It counts as functional, organism-based. The arrangement: dose 10 mg/kg.
The subject of experiment [18] is Rattus norvegicus. Put plainly: Vasopressor responses to epinephrine as a measure of the alpha-1-adrenoceptor blocking activity at 0.25 mg/kg administered orally was reported to be reversed. Format: functional, organism-based. More on the design: dose 0.25 mg/kg.
Experiment [19] deals with Rattus norvegicus. Put plainly: Antihypertensive activity was determined in cannulated spontaneously hypertensive rats(SHR) and heart rate response was reported to reduce by 10-25% after 4 hr at a peroral dose of 0.25 mg/kg. Format: functional, organism-based. The arrangement: dose 0.25 mg/kg.

From ChEMBL document CHEMBL1123678, “Octahydropyrazino[2',3':3,4]pyrido[1,2-a]indoles. A new class of potent antihypertensive agents” (1987) come the findings set out here.

Each structure is given as a SMILES string. Calls of active or inactive are those of the source. The rule behind the calls is not given here.

As to `Br.CCCN1CCN(CCC)C2c3c(C)c4ccccc4n3CCC21` (stereo not drawn), the Activity entry with Rattus norvegicus [1], in the experiment on Rattus norvegicus [3], with Rattus norvegicus [9] and with Rattus norvegicus [11] was “Antagonism reversed” throughout. Also, the “Decrease in MABP” value was found to be 18% in the experiment on Rattus norvegicus [2], 13% in the experiment on Rattus norvegicus [5], 16% with Rattus norvegicus [10] and 12% in the experiment with Rattus norvegicus [12]. For the same compound, the HR result with Rattus norvegicus [4], in the experiment on Rattus norvegicus [6], in the experiment with Rattus norvegicus [7] and with Rattus norvegicus [8] was “Heart rate response was reported to reduce by 10-25% after 4 hr at a peroral dose of 1.0 mg/kg” each time.
Take `Cc1c2n(c3ccccc13)CCC1C2N(C)CCN1C.Cl.Cl` (stereo not drawn): the “Decrease in MABP” value in the experiment with Rattus norvegicus [13] was 12%.
`Cc1c2n(c3ccccc13)CCC1C2NCCN1CCOc1ccccc1` (stereo not drawn): the “Decrease in MABP” value with Rattus norvegicus [2] is given as 7%. The result in the experiment with Rattus norvegicus [14] was inactive.
`CCN1CCN(CC)[C@H]2c3c(C)c4ccccc4n3CC[C@H]21.Cl.Cl`: the “Decrease in MABP” value in the experiment on Rattus norvegicus [13] was determined as 25%. Besides, in the experiment on Rattus norvegicus [15], the HR result is “Heart rate response was reported to be reduce by 10-25% after 4 hr at a dose of 25 mg/kg”.
With `CCN1CCN(CC)C2c3c(C)c4cc(Br)ccc4n3CCC21.Cl` (stereo not drawn), the “Decrease in MABP” value in the experiment on Rattus norvegicus [2] came to 15%. The Activity result in the experiment with Rattus norvegicus [11] is “Vasopressor response reversed”.
On to `Br.CCCN1CCN(CC)C2CCn3c(c(C)c4ccccc43)C21` (stereo not drawn), for which the Activity result in the experiment on Rattus norvegicus [16], with Rattus norvegicus [1] and in the experiment with Rattus norvegicus [11] was “Vasopressor response reversed” throughout. Moreover, the “Decrease in MABP” value in the experiment on Rattus norvegicus [2] is given as 42%; in the experiment on Rattus norvegicus [5] it was 13%; in the experiment on Rattus norvegicus [10], 24%. Also, in the experiment with Rattus norvegicus [17], the HR entry is “Heart rate response was reported to reduce by 10-25% after 4 hr at a peroral dose of 1.0 mg/kg”.
Regarding `CCN1CCN(C(C)C)C2CCn3c(c(C)c4ccccc43)C21` (stereo not drawn), the Activity entry with Rattus norvegicus [16], with Rattus norvegicus [1], with Rattus norvegicus [18] and in the experiment on Rattus norvegicus [11] was “Vasopressor response reversed” each time. Besides, the “Decrease in MABP” value in the experiment on Rattus norvegicus [2] is recorded as 56%; in the experiment on Rattus norvegicus [5] it was 40%; in the experiment with Rattus norvegicus [10], 52%. Also, the HR entry with Rattus norvegicus [7], with Rattus norvegicus [8] and in the experiment on Rattus norvegicus [19] was “Heart rate response was reported to reduce by 10-25% after 4 hr at a peroral dose of 0.25 mg/kg” in each case.
As for `Cc1c2n(c3ccccc13)CCC1C2N(C)CCN1C` (stereo not drawn), the figures for the “Decrease in MABP” value in the experiment with Rattus norvegicus [2] and in the experiment with Rattus norvegicus [12] were 23% and 13%, respectively.
